Experimental data taken from ChEMBL document CHEMBL5260861, “Examination of aminophenol-containing compounds designed as antiproliferative agents and potential atypical retinoids” (2023).
Activity calls are given as the source filed them. The rule behind the calls is not given here.

Legend:
PC-3 [1] = assay: Antiproliferative activity against human PC-3 cells assessed as inhibition of cell growth at 1 to 10 uM incubated for 72 hrs by MTT assay; type: functional, cell-based; conditions: dose 1-10 µM
Summary of the method: (§1)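 Cells seeded at 1–4 × 10^4 cells/mL in RPMI 1640 with 10% FBS and 1 mM HEPES, 37 °C, 5% CO2. After 24 h, compounds added at various concentrations for 72 h; controls received 0.1% DMSO. Viable cells measured by MTT. Percent net growth calculated relative to control, correcting for initial absorbance. Mean ± SD (n = 3).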

MCF7 [2] = assay: Antiproliferative activity against human MCF7 cells assessed as inhibition of cell growth at 1 to 10 uM incubated for 72 hrs by MTT assay; type: functional, cell-based; conditions: dose 1-10 µM; summary of the method: as §1
PC-3 [3] = assay: Antiproliferative activity against human PC-3 cells assessed as inhibition of cell growth at 10 uM incubated for 72 hrs by MTT assay; type: functional; summary of the method: as §1
PC-3 [4] = assay: Induction of autophagy in human PC-3 cells assessed as increase in LC3-II protein expression at 10 uM incubated for 72 hrs by immunoblotting analysis relative to control; type: functional
Summary of the method: (§2)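 Cells seeded at 2 × 10^4 cells/mL and grown 24 h at 37 °C in 5% CO2 in RPMI 1640 with 10% FBS and 1 mM HEPES. They were then treated 72 h with compound at 10 μM or with DMSO control. Whole-cell lysates were made in NP40 buffer, protein measured by BCA, and samples run on SDS-PAGE. LC3 was probed with β-actin as loading control. Control was set to 1.0; mean ± SD, n = 3.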

PC-3 [5] = assay: Effect in Bcl-2 protein expression in human PC-3 cells at 10 uM incubated for 72 hrs by immunoblotting analysis; type: functional, cell-based
Summary of the method: (§3)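 Cells seeded at 2 × 10^4 cells/mL and grown 24 h, then given 10 μM compound or DMSO for 72 h. Whole-cell lysates prepared in NP40 buffer (25 mM Tris-HCl pH 8, 150 mM NaCl, 0.5% NP40, NaF, Na3VO4, protease inhibitors), quantified by BCA. Lysates run on SDS-PAGE and blotted. Probed for Bcl-2, Bcl-xL, ERK/p-ERK, Akt/p-Akt and β-actin. Control set to 1.0; mean ± SD (n = 3).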

MCF7 [6] = assay: Induction of cell cycle arrest in human MCF7 cells at 10 uM incubated for 24 hrs by propidium iodide staining based flow cytometry; type: functional
Summary of the method: (§4)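 Cells seeded at 2 × 10^4 cells/mL and grown 24 h, then given 10 μM compound or DMSO for 24 h. Harvested cells fixed in 70% ethanol at 4 °C overnight, washed twice with PBS, and treated with 100 μg/mL RNase A (37 °C, 30 min). Stained with 10 μg/mL propidium iodide; cell cycle analysed by flow cytometry.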

MCF7 [7] = assay: Induction of autophagy in human MCF7 cells assessed as increase in LC3-II protein expression at 10 uM incubated for 72 hrs by immunoblotting analysis relative to control; type: functional; summary of the method: as §2
PC-3 [8] = assay: Induction of apoptosis in human PC-3 cells assessed as accumulation of cells at subG1 phase at 10 uM incubated for 24 hrs by propidium iodide staining based flow cytometry; type: functional, cell-based; summary of the method: as §4
[9] = molecular target: T1, Retinoic acid receptor RXR-alpha (Homo sapiens) (UniProt P19793); assay: Agonist activity at human RXR-alpha assessed as receptor transactivation at 500 to 20000 nM incubated for 24 hrs by luciferase reporter gene assay; conditions: dose 500-20000 nM
T1 sequence (whole entry): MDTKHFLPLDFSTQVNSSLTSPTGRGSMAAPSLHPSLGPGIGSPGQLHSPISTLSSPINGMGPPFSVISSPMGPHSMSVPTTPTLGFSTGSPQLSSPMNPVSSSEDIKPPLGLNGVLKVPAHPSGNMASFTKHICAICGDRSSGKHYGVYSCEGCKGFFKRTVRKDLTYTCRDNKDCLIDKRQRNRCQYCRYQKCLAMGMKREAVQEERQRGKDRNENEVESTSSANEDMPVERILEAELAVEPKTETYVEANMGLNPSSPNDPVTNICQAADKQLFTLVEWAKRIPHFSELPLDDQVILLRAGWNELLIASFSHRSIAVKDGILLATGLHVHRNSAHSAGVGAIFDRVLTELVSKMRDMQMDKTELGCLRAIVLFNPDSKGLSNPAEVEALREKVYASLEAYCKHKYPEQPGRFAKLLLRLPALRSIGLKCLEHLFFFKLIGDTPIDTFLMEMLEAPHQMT
Summary of the method: (§5)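 INDIGO RARα or RXRα reporter cells seeded, then medium containing compound added (0.5, 1, 4, 10, 20 μM); 24 h at 37 °C. Medium removed, luciferase detection reagent added, light emission read. 9-cis-retinoic acid (0.5–500 nM) served as positive control. Three replicate wells per vehicle control; mean ± SD (n = 3).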

MCF7 [10] = assay: Induction of apoptosis in human MCF7 cells assessed as accumulation of cells at subG1 phase at 10 uM incubated for 24 hrs by propidium iodide staining based flow cytometry; type: functional, cell-based; summary of the method: as §4
MCF7 [11] = assay: Inhibition of Akt phosphorylation in human MCF7 cells assessed as decrease in phosphorylated Akt level at 10 uM incubated for 72 hrs by immunoblotting analysis; type: cell-based; summary of the method: as §3
[12] = molecular target: T2, Retinoic acid receptor alpha (Homo sapiens) (UniProt P10276); assay: Agonist activity at human RAR-alpha assessed as receptor transactivation at 500 to 20000 nM incubated for 24 hrs by luciferase reporter gene assay; conditions: dose 500-20000 nM; summary of the method: as §5
T2 sequence (whole entry): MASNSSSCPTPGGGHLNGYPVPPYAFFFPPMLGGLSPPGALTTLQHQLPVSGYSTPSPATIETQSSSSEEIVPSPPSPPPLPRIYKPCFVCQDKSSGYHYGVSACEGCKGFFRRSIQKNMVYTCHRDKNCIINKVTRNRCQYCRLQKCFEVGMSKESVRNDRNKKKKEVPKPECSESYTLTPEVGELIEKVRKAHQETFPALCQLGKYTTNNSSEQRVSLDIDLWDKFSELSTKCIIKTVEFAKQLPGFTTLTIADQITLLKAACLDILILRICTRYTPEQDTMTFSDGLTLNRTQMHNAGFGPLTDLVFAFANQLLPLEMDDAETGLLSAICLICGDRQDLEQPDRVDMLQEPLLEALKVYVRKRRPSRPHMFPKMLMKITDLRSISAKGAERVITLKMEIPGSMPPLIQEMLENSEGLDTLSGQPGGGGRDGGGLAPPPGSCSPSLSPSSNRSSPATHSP

PC-3 [13] = assay: Inhibition of Akt phosphorylation in human PC-3 cells assessed as decrease in phosphorylated Akt level at 10 uM incubated for 72 hrs by immunoblotting analysis; type: cell-based; summary of the method: as §3
PC-3 [14] = assay: Effect in Bcl-xL protein expression in human PC-3 cells at 10 uM incubated for 72 hrs by immunoblotting analysis; type: functional, cell-based; summary of the method: as §3
MCF7 [15] = assay: Effect on Bcl-2 protein expression in human MCF7 cells at 10 uM incubated for 72 hrs by immunoblotting analysis; type: functional, cell-based; summary of the method: as §3
MCF7 [16] = assay: Effect in Bcl-xL protein expression in human MCF7 cells at 10 uM incubated for 72 hrs by immunoblotting analysis; type: functional, cell-based; summary of the method: as §3
PC-3 [17] = assay: Antiproliferative activity against human PC-3 cells assessed as inhibition of cell growth at 4 uM incubated for 72 hrs by MTT assay; type: functional; summary of the method: as §1
PC-3 [18] = assay: Induction of cell cycle arrest in human PC-3 cells at 10 uM incubated for 24 hrs by propidium iodide staining based flow cytometry; type: functional; summary of the method: as §4
MCF7 [19] = assay: Antiproliferative activity against human MCF7 cells assessed as inhibition of cell growth at 4 uM incubated for 72 hrs by MTT assay; type: functional; summary of the method: as §1
MCF7 [20] = assay: Inhibition of ERK phosphorylation in human MCF7 cells at 10 uM incubated for 72 hrs by immunoblotting analysis; type: cell-based; summary of the method: as §3
PC-3 [21] = assay: Inhibition of ERK phosphorylation in human PC-3 cells at 10 uM incubated for 72 hrs by immunoblotting analysis; type: cell-based; summary of the method: as §3
MCF7 [22] = assay: Antiproliferative activity against human MCF7 cells assessed as inhibition of cell growth at 4 to 10 uM incubated for 72 hrs by MTT assay; type: functional, cell-based; conditions: dose 4-10 µM; summary of the method: as §1
PC-3 [23] = assay: Antiproliferative activity against human PC-3 cells assessed as inhibition of cell growth at 4 to 10 uM incubated for 72 hrs by MTT assay; type: functional, cell-based; conditions: dose 4-10 µM; summary of the method: as §1
PC-3 [24] = assay: Antiproliferative activity against human PC-3 cells assessed as inhibition of cell growth incubated for 72 hrs by MTT assay; type: functional, cell-based; conditions: dose 1-10 µM; summary of the method: as §1
PC-3 [25] = assay: Antiproliferative activity against human PC-3 cells assessed as inhibition of cell growth at 1 uM incubated for 72 hrs by MTT assay; type: functional; summary of the method: as §1
MCF7 [26] = assay: Antiproliferative activity against human MCF7 cells assessed as inhibition of cell growth incubated for 72 hrs by MTT assay; type: functional, cell-based; conditions: dose 1-10 µM; summary of the method: as §1
MCF7 [27] = assay: Antiproliferative activity against human MCF7 cells assessed as inhibition of cell growth at 10 uM incubated for 72 hrs by MTT assay; type: functional; summary of the method: as §1

O=C(O)CCCCCCCCCCCNc1ccc(O)cc1
Activity (PC-3 [1]): inactive
Activity (MCF7 [2]): inactive

COC(=O)CCCCCCCCCCC(=O)Nc1ccc(O)cc1
inhibition at 10 µM (PC-3 [3]): 10%
Activity (MCF7 [2]): inactive

O=C(O)CCCCCCCCCCC(=O)Nc1ccc(O)cc1
fold change (FC) (PC-3 [4]): 1.5
Activity (PC-3 [5]): inactive
Activity (MCF7 [6]): inactive
fold change (FC) (MCF7 [7]): 1.6
Activity (PC-3 [8]): inactive
inhibition at 10 µM (PC-3 [3]): 70%
Activity [9]: inactive
Activity (MCF7 [10]): inactive
inhibition (MCF7 [11]): Active
Activity [12]: inactive
inhibition (PC-3 [13]): 35%
Activity (PC-3 [14]): inactive
Activity (MCF7 [15]): inactive
Activity (MCF7 [16]): inactive
inhibition at 4 µM (PC-3 [17]): 54%
Activity (PC-3 [18]): inactive
inhibition at 4 µM (MCF7 [19]): 40%
inhibition (MCF7 [20]): inactive
inhibition (PC-3 [21]): inactive
Activity (MCF7 [22]): Active

CCCCCCCCCCCC(=O)Nc1ccc(O)cc1
inhibition at 10 µM (PC-3 [3]): 24%
Activity (PC-3 [23]): Active
Activity (MCF7 [22]): inactive

CC1=C(/C=C/C(C)=C/C=C/C(C)=C/C(=O)O)C(C)(C)CCC1 [TRETINOIN]
inhibition at 4 µM (PC-3 [17]): 18%
inhibition at 4 µM (MCF7 [19]): 37%

COC(=O)CCCCCCCNc1ccc(O)cc1
Activity (MCF7 [2]): inactive

CCCCCCCCNc1ccc(O)cc1
Activity (PC-3 [24]): Dose-Dependent Effect
inhibition at 1 µM (PC-3 [25]): 33%
Activity (MCF7 [26]): Dose-Dependent Effect
inhibition at 4 µM (MCF7 [19]): 14%
inhibition at 10 µM (MCF7 [27]): 45%

CCCCCCCCCC(=O)Nc1ccc(O)cc1
inhibition at 10 µM (PC-3 [3]): 43%
Activity (PC-3 [23]): Active
Activity (MCF7 [22]): inactive

O=C(O)CCCCCCC(=O)Nc1ccc(O)cc1
Activity (PC-3 [23]): inactive
inhibition at 4 µM (MCF7 [19]): 30%
Activity (MCF7 [22]): Active

CCCCCCCCCCNc1ccc(O)cc1
Activity (PC-3 [24]): Dose-Dependent Effect
inhibition at 1 µM (PC-3 [25]): 65%
Activity (MCF7 [26]): Dose-Dependent Effect
inhibition at 4 µM (MCF7 [19]): 31%
inhibition at 10 µM (MCF7 [27]): 51%

COC(=O)CCCCCCC(=O)Nc1ccc(O)cc1
Activity (MCF7 [2]): inactive

CCCCCCCCCCCCNc1ccc(O)cc1
Activity (PC-3 [24]): Dose-Dependent Effect
inhibition at 1 µM (PC-3 [25]): 91%
Activity (MCF7 [26]): Dose-Dependent Effect
inhibition at 4 µM (MCF7 [19]): 61%
inhibition at 10 µM (MCF7 [27]): 73%

CCCCCCCC(=O)Nc1ccc(O)cc1
inhibition at 10 µM (PC-3 [3]): 45%
Activity (PC-3 [23]): Active
Activity (MCF7 [22]): inactive

O=C(O)CCCCCCCCC(=O)Nc1ccc(O)cc1
Activity (PC-3 [23]): inactive
inhibition at 4 µM (MCF7 [19]): 28%
Activity (MCF7 [22]): Active

O=C(O)CCCCCCCNc1ccc(O)cc1
Activity (PC-3 [1]): inactive
Activity (MCF7 [2]): inactive

O=C(O)CCCCCCCCCNc1ccc(O)cc1
Activity (PC-3 [1]): inactive
Activity (MCF7 [2]): inactive

COC(=O)CCCCCCCCCCCNc1ccc(O)cc1
inhibition at 10 µM (PC-3 [3]): 10%
Activity (MCF7 [2]): inactive

COC(=O)CCCCCCCCC(=O)Nc1ccc(O)cc1
Activity (MCF7 [2]): inactive

COC(=O)CCCCCCCCCNc1ccc(O)cc1
Activity (MCF7 [2]): inactive
